Tested on: not listed separately
Experiment: Antagonistic activity against HOXA1-PBX1/DNA complex formation by electrophoretic mobility shift assay
Format: functional
Method in brief: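 Recombinant mouse HOXA1 192–288 and mouse/human PBX1 233–319 (2.5 ng each) preincubated 15 min at 4 °C in HEPES pH 7.9 binding buffer with 135 mM NaCl, poly dIdC and inhibitor in DMSO, then 30 min at ~22 °C with 32P-labeled Klenow-extended annealed oligonucleotide probe. Run on 4% polyacrylamide gel in TBE, autoradiographed; IC50 from averaged densitometry of multiple gels; screened initially at 300 μM.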

Going from `COc1ccc(NC(=O)COc2ccc(C(=O)Nc3cccc(F)c3)c3ccccc23)cc1` to `O=C(COc1ccc(C(=O)Nc2cccc(F)c2)c2ccccc12)Nc1ccc(O)cc1`, the IC50 falls from 161 µM to 65 µM (2.5-fold). The second is the more potent here.

`CCOC(=O)CNC(=O)COc1ccc(C(=O)Nc2cccc(F)c2)c2ccccc12` and `O=C(O)CNC(=O)COc1ccc(C(=O)Nc2cccc(F)c2)c2ccccc12` cannot be ordered by IC50: over 300 µM for the first, over 300 µM for the second.

Going from `NC(=O)COc1ccc(C(=O)Nc2cccc(F)c2)c2ccccc12` to `NNC(=O)COc1ccc(C(=O)Nc2cccc(F)c2)c2ccccc12`, the IC50 rises from 272 µM to over 300 µM.

`COc1ccc(NC(=O)COc2ccc(C(=O)Nc3cccc(F)c3)c3ccccc23)cc1OC` and `COc1ccc(OC)c(NC(=O)COc2ccc(C(=O)Nc3cccc(F)c3)c3ccccc23)c1` cannot be ordered by IC50: 464 µM for the first, over 300 µM for the second.

Compared with `O=C(COc1ccc(C(=O)Nc2cccc(F)c2)c2ccccc12)Nc1cccc(F)c1`, `O=C(COc1ccc(C(=O)Nc2cccc(F)c2)c2ccccc12)Nc1cccc(O)c1` is lower in IC50: over 300 µM for the first, 86 µM for the second.

`CC(C)CNC(=O)COc1ccc(C(=O)Nc2cccc(F)c2)c2ccccc12` and `CC(C)NC(=O)COc1ccc(C(=O)Nc2cccc(F)c2)c2ccccc12` are within 1.5-fold of each other in IC50: 298 µM for the first, 272 µM for the second.

`O=C(Nc1cccc(F)c1)c1ccc(OCC(=O)N2CCOCC2)c2ccccc12` and `CNC(=O)COc1ccc(C(=O)Nc2cccc(F)c2)c2ccccc12` cannot be ordered by IC50: over 300 µM for the first, over 300 µM for the second.

`O=C(COc1ccc(C(=O)Nc2cccc(F)c2)c2ccccc12)NC1CC1` and `CCNC(=O)COc1ccc(C(=O)Nc2cccc(F)c2)c2ccccc12` are within 1.5-fold of each other in IC50: 173 µM for the first, 200 µM for the second.

`C#CCNC(=O)COc1ccc(C(=O)Nc2cccc(F)c2)c2ccccc12` and `CCCNC(=O)COc1ccc(C(=O)Nc2cccc(F)c2)c2ccccc12` are within 1.5-fold of each other in IC50: 331 µM for the first, 278 µM for the second.

First: O=C(COc1ccc(C(=O)Nc2cccc(F)c2)c2ccccc12)NCCOCc1ccccc1
Second: O=C(COc1ccc(C(=O)Nc2cccc(F)c2)c2ccccc12)Nc1ccccc1
The IC50 of the first is higher: over 300 µM for the first, 254 µM for the second. The second is the more potent here.

`O=C(COc1ccc(C(=O)Nc2cccc(F)c2)c2ccccc12)Nc1ccc(F)cc1` and `O=C(COc1ccc(C(=O)Nc2cccc(F)c2)c2ccccc12)Nc1ccccc1F` are within 1.5-fold of each other in IC50: 293 µM for the first, 433 µM for the second.

`COc1cc(CNC(=O)COc2ccc(C(=O)Nc3cccc(F)c3)c3ccccc23)cc(OC)c1` and `COc1cc(NC(=O)COc2ccc(C(=O)Nc3cccc(F)c3)c3ccccc23)cc(OC)c1` cannot be ordered by IC50: over 300 µM for the first, over 300 µM for the second.

`CC(C)(C)NC(=O)COc1ccc(C(=O)Nc2cccc(F)c2)c2ccccc12` and `CN(C)C(=O)COc1ccc(C(=O)Nc2cccc(F)c2)c2ccccc12` cannot be ordered by IC50: over 300 µM for the first, over 300 µM for the second.

`O=C(COc1ccc(C(=O)Nc2cccc(F)c2)c2ccccc12)NCCO` and `CN(C)CCNC(=O)COc1ccc(C(=O)Nc2cccc(F)c2)c2ccccc12` cannot be ordered by IC50: over 300 µM for the first, over 300 µM for the second.

`COc1ccccc1NC(=O)COc1ccc(C(=O)Nc2cccc(F)c2)c2ccccc12` and `COc1cccc(NC(=O)COc2ccc(C(=O)Nc3cccc(F)c3)c3ccccc23)c1` are within 1.5-fold of each other in IC50: 718 µM for the first, 580 µM for the second.

Going from `O=C(COc1ccc(C(=O)Nc2cccc(F)c2)c2ccccc12)NCC(F)(F)F` to `Cc1ccc(NC(=O)COc2ccc(C(=O)Nc3cccc(F)c3)c3ccccc23)c(C)c1`, the IC50 rises from 111 µM to over 300 µM. The first is the more potent here.

Biological target: POU domain, class 3, transcription factor 3 (Mus musculus) (UniProt P31361)
Experiment: Antagonistic activity against BRN1/DNA interaction by electrophoretic mobility shift assay

POU domain, class 3, transcription factor 3 (Mus musculus), sequence (P31361 whole entry, looked up, the tested form may be a part): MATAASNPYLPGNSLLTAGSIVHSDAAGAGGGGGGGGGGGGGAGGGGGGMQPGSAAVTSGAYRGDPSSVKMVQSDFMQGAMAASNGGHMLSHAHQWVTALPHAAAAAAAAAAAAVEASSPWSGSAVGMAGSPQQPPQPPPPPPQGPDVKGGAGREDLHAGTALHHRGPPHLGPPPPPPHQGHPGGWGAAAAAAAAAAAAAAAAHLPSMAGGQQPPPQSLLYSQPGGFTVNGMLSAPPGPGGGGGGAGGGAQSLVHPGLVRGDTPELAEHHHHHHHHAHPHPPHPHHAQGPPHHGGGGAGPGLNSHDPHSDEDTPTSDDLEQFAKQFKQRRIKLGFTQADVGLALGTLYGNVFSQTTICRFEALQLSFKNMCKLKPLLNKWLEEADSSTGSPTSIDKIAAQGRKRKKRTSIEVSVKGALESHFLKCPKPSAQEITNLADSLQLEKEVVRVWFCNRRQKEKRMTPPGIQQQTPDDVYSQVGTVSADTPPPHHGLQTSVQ

`O=C(COc1ccc(C(=O)Nc2cccc(F)c2)c2ccccc12)Nc1ccc(O)cc1` and `O=C(COc1ccc(C(=O)Nc2cccc(F)c2)c2ccccc12)Nc1cccc(O)c1` are within 1.5-fold of each other in IC50: 124 µM for the first, 142 µM for the second.

First: O=C(COc1ccc(C(=O)Nc2cccc(F)c2)c2ccccc12)NC1CC1
Second: O=C(COc1ccc(C(=O)Nc2cccc(F)c2)c2ccccc12)NCC(F)(F)F
The IC50 of the first is 5-fold higher: 810 µM for the first, 162 µM for the second.

Biological target: POU domain, class 3, transcription factor 2 (Mus musculus) (UniProt P31360)
Experiment: Antagonistic activity against BRN2/DNA interaction by electrophoretic mobility shift assay

POU domain, class 3, transcription factor 2 (Mus musculus), sequence (P31360 whole entry, looked up, the tested form may be a part): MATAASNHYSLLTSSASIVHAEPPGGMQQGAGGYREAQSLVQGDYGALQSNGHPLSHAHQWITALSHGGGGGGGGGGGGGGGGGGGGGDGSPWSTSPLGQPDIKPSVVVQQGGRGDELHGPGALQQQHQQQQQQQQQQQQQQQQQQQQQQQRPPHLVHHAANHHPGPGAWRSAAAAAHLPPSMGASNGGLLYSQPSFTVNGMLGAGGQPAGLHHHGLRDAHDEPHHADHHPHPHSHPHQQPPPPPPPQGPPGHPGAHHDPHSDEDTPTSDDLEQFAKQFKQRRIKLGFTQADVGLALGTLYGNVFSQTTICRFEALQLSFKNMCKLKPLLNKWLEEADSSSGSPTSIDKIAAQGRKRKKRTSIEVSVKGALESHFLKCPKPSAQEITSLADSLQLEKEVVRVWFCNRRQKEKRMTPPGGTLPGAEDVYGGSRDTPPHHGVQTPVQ

`O=C(COc1ccc(C(=O)Nc2cccc(F)c2)c2ccccc12)Nc1ccc(O)cc1` and `O=C(COc1ccc(C(=O)Nc2cccc(F)c2)c2ccccc12)Nc1cccc(O)c1` are within 1.5-fold of each other in IC50: 138 µM for the first, 148 µM for the second.

First: O=C(COc1ccc(C(=O)Nc2cccc(F)c2)c2ccccc12)NC1CC1
Second: O=C(COc1ccc(C(=O)Nc2cccc(F)c2)c2ccccc12)NCC(F)(F)F
The IC50 of the first is higher: over 10000 µM for the first, 204 µM for the second. The second is the more potent here.
